# According to ChEMBL document CHEMBL1144337, “Discovery and structure-activity relationships of 2-benzylpyrrolidine-substituted aryloxypropanols as calcium-sensing receptor antagonists” (Bioorg Med Chem Lett, 2005):
# Biological target: Voltage-gated inwardly rectifying potassium channel KCNH2 (Homo sapiens, UniProt Q12809)
# Experiment: Inhibitory concentration against human Kv11.1 ERG potassium channel
# Conditions: not given
# Procedure, shortened: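 Inhibition of hERG K+ current, measured by a patch-clamp assay, reported as an IC50.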
# Voltage-gated inwardly rectifying potassium channel KCNH2, sequence (Q12809 whole entry): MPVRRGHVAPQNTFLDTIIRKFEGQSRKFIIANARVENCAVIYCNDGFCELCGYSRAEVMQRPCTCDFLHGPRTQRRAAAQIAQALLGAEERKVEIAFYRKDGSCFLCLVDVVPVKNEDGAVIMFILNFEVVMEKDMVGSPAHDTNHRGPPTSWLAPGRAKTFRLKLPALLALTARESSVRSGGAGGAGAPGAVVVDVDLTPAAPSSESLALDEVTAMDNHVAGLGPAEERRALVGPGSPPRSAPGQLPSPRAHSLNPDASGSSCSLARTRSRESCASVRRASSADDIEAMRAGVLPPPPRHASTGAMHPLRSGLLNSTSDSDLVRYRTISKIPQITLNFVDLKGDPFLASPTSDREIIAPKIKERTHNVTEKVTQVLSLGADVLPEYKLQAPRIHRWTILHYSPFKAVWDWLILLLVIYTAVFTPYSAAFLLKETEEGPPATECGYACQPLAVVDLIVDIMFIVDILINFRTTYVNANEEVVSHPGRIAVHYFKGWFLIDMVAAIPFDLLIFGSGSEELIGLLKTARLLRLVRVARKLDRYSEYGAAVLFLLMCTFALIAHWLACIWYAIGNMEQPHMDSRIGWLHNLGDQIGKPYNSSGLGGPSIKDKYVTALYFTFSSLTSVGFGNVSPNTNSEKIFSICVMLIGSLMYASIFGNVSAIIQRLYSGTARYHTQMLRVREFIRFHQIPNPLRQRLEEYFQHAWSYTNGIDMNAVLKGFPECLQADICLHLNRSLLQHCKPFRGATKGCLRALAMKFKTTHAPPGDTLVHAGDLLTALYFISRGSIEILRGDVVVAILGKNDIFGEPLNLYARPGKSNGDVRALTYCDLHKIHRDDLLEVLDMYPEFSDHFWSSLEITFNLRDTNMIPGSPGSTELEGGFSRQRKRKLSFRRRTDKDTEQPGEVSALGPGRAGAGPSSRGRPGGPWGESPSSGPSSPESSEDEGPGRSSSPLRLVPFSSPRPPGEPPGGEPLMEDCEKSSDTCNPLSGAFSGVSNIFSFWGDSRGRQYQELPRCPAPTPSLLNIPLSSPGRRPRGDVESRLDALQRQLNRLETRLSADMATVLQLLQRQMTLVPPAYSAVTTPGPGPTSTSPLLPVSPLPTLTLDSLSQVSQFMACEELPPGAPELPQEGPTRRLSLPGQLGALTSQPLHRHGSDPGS
row,SMILES,IC50 [nM]
1,CC(C)(Cc1ccc2ccccc2c1)NC[C@@H](O)COc1cccc(Cl)c1C#N,194

# Tested on: HEK293
# Experiment: Inhibitory concentration for the inhibition of intracellular [Ca2+] release in HEK cells by using FLIPR technology
# Assay type: functional, cell-based
# Conditions: Homo sapiens
# Procedure, shortened: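 HEK cells over-expressing recombinant human calcium-sensing receptor. Intracellular Ca²⁺ release was stimulated with extracellular Ca²⁺, and inhibition by test compound was read by fluorescence on FLIPR. IC50 values are means of two experiments, with standard deviation reported.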
row,SMILES,IC50 [nM]
1,N#Cc1c(Cl)cccc1OC[C@H](O)CN1CCC[C@H]1Cc1ccccc1,120
2,N#Cc1c(Cl)cccc1OC[C@H](O)CN1CCC(Cc2cc(F)ccc2F)CC1,2100
3,COc1ccccc1C[C@@H]1CCCN1C[C@@H](O)COc1cccc(Cl)c1C#N,> 30000
4,COc1cccc(CC2CCN(C[C@@H](O)COc3cccc(Cl)c3C#N)CC2)c1,640
5,N#Cc1c(Cl)cccc1OC[C@H](O)CN1CCC(Cc2ccccc2)CC1,2200
6,CN(C)c1ccc(C[C@@H]2CCCN2C[C@@H](O)COc2cccc(Cl)c2C#N)cc1,1900
7,N#Cc1c(Cl)cccc1OC[C@H](O)CN1CCC(Cc2ccccc2)C1 (stereo not given in full),10000
8,N#Cc1c(Cl)cccc1OC[C@H](O)CN1CCCC1Cc1ccccc1 (stereo not given in full),350
9,N#Cc1c(Cl)cccc1OC[C@H](O)CN1CCC[C@H]1Cc1ccc(O)cc1,> 30000
10,COc1cccc(C[C@@H]2CCCN2C[C@@H](O)COc2cccc(Cl)c2C#N)c1,130
11,CC(C)(Cc1ccc2ccccc2c1)NC[C@@H](O)COc1cccc(Cl)c1C#N,80
12,N#Cc1c(Cl)cccc1OC[C@H](O)CN1CC[C@@H](O)[C@H]1Cc1ccccc1,1400
13,COc1cccc(C(O)[C@@H]2CCCN2C[C@@H](O)COc2cccc(Cl)c2C#N)c1 (stereo not given in full),> 30000
14,N#Cc1c(Cl)cccc1OC[C@H](O)CN1CCCC(Cc2ccccc2)C1 (stereo not given in full),> 30000
15,N#Cc1c(Cl)cccc1OC[C@H](O)CN1CCCCC1Cc1ccccc1 (stereo not given in full),> 30000
16,N#Cc1c(Cl)cccc1OC[C@H](O)CN1CC[C@H](F)[C@H]1Cc1ccccc1,2800
17,N#Cc1c(Cl)cccc1OC[C@H](O)CN1CCC[C@H]1Cc1cccc(F)c1,150
18,COc1ccc(C[C@@H]2CCCN2C[C@@H](O)COc2cccc(Cl)c2C#N)cc1,200
19,N#Cc1c(Cl)cccc1OC[C@H](O)CN1CCC[C@H]1C(O)c1cccc(F)c1 (stereo not given in full),2300
20,N#Cc1c(Cl)cccc1OC[C@H](O)CN1CCC(F)(F)[C@H]1Cc1ccccc1,> 30000
21,COc1ccc(CC2CCN(C[C@@H](O)COc3cccc(Cl)c3C#N)CC2)cc1,> 30000
22,N#Cc1c(Cl)cccc1OC[C@H](O)CN1CCC[C@@H]1Cc1ccccc1,> 30000
23,N#Cc1c(Cl)cccc1OC[C@H](O)CN1CCC[C@H]1Cc1ccccc1O,100
24,COc1ccc(C[C@@H]2CCCN2C[C@@H](O)COc2cccc(Cl)c2C#N)cc1OC,410
